Measured values from ChEMBL document CHEMBL1122887, “Structure-activity studies on the N-terminal region of growth hormone releasing factor” (1985).
Calls of active or inactive are those of the source.

Legend:
[1] = tested on: Rattus norvegicus; test: Effect on plasma growth hormone in anesthetized rat at a dose of 5 ug/100 g of body weight; format: functional
Summary of the method: (§1)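 Male Charles River rats (175–350 g) anesthetized with sodium pentobarbital (6 mg/100 g body wt); 30 min later, 6–9 per group received a single subcutaneous 0.5-mL injection of saline, GRF(1-29)NH₂ reference, or one of two analogue doses. Jugular vein blood was drawn 15 min post-injection, and plasma GH was measured by radioimmunoassay, reported as ng/mL ± SE.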

[2] = tested on: Rattus norvegicus; test: Effect on plasma growth hormone in anesthetized rat at a dose of 10 ug/100 g of body weight; format: functional; summary of the method: as §1
[3] = tested on: Rattus norvegicus; test: Percent growth hormone releasing activity in anesthetized rat relative to hpGRF (1-29)NH2; Not active; format: functional, organism-based
Summary of the method: (§2)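 In pentobarbital-anesthetized male Charles River rats (6–9/group), two subcutaneous analogue doses and GRF(1-29)NH₂ reference doses were given. Plasma GH was measured by radioimmunoassay in jugular blood taken 15 min post-injection. Relative potency with 95% confidence limits came from a four-point assay design by Pugsley's method. Not active means no activity at the doses tested.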

[4] = tested on: Rattus norvegicus; test: Effect on plasma growth hormone in anesthetized rat at a dose of 4 ug/100 g of body weight; format: functional; summary of the method: as §1
[5] = tested on: Rattus norvegicus; test: Percent growth hormone releasing activity in anesthetized rat relative to hpGRF (1-29)NH2; format: functional; summary of the method: as §2
[6] = tested on: Rattus norvegicus; test: Effect on plasma growth hormone in anesthetized rat at a dose of 20 ug/100 g of body weight; format: functional; summary of the method: as §1
[7] = tested on: Rattus norvegicus; test: Effect on plasma growth hormone in anesthetized rat at a dose of 25 ug/100 g of body weight; format: functional; summary of the method: as §1
[8] = tested on: Rattus norvegicus; test: Effect on plasma growth hormone in anesthetized rat at a dose of 50 ug/100 g of body weight; format: functional; summary of the method: as §1
[9] = tested on: Rattus norvegicus; test: Effect on plasma growth hormone in anesthetized rat at a dose of 125 ug/100 g of body weight; format: functional; summary of the method: as §1
[10] = tested on: Rattus norvegicus; test: Effect on plasma growth hormone in anesthetized rat at a dose of 0.25 ug/100 g of body weight; format: functional; summary of the method: as §1
[11] = tested on: Rattus norvegicus; test: Effect on plasma growth hormone in anesthetized rat at a dose of 0.62 ug/100 g of body weight; format: functional; summary of the method: as §1
[12] = tested on: Rattus norvegicus; test: Effect on plasma growth hormone in anesthetized rat at a dose of 3 ug/100 g of body weight; format: functional; summary of the method: as §1
[13] = tested on: Rattus norvegicus; test: Effect on plasma growth hormone in anesthetized rat at a dose of 1.2 ug/100 g of body weight; format: functional; summary of the method: as §1
[14] = tested on: Rattus norvegicus; test: Effect on plasma growth hormone in anesthetized rat at a dose of 32 ug/100 g of body weight; format: functional; summary of the method: as §1
[15] = tested on: Rattus norvegicus; test: Effect on plasma growth hormone in anesthetized rat at a dose of 16 ug/100 g of body weight; format: functional; summary of the method: as §1

CC[C@H](C)[C@H](NC(=O)[C@H](C)NC(=O)[C@H](CC(=O)O)NC(=O)[C@@H](Cc1ccccc1)NC(=O)[C@H](Cc1ccc(O)cc1)NC(C)=O)C(=O)N[C@@H](Cc1ccccc1)C(=O)N[C@H](C(=O)N[C@@H](CC(N)=O)C(=O)N[C@@H](CO)C(=O)N[C@@H](Cc1ccc(O)cc1)C(=O)N[C@@H](CCCN=C(N)N)C(=O)N[C@@H](CCCCN)C(=O)N[C@H](C(=O)N[C@@H](CC(C)C)C(=O)NCC(=O)N[C@@H](CCC(N)=O)C(=O)N[C@@H](CC(C)C)C(=O)N[C@@H](CO)C(=O)N[C@@H](C)C(=O)N[C@@H](CCCN=C(N)N)C(=O)N[C@@H](CCCCN)C(=O)N[C@@H](CC(C)C)C(=O)N[C@@H](CC(C)C)C(=O)N[C@@H](CCC(N)=O)C(=O)N[C@@H](CC(=O)O)C(=O)N[C@H](C(=O)N[C@@H](CCSC)C(=O)N[C@@H](CO)C(=O)N[C@@H](CCCN=C(N)N)C(N)=O)[C@@H](C)CC)C(C)C)[C@@H](C)O
Activity [1]: 475 ng/mL
Activity [2]: 422 ng/mL
Activity [3]: inactive

CC[C@H](C)[C@H](NC(=O)[C@H](C)NC(=O)[C@H](CC(=O)O)NC(=O)[C@H](C)NC(=O)[C@@H](N)Cc1ccc(O)cc1)C(=O)N[C@@H](Cc1ccccc1)C(=O)N[C@H](C(=O)N[C@H](CC(N)=O)C(=O)N[C@@H](CO)C(=O)N[C@@H](Cc1ccc(O)cc1)C(=O)N[C@@H](CCCN=C(N)N)C(=O)N[C@@H](CCCCN)C(=O)N[C@H](C(=O)N[C@@H](CC(C)C)C(=O)NCC(=O)N[C@@H](CCC(N)=O)C(=O)N[C@@H](CC(C)C)C(=O)N[C@@H](CO)C(=O)N[C@@H](C)C(=O)N[C@@H](CCCN=C(N)N)C(=O)N[C@@H](CCCCN)C(=O)N[C@@H](CC(C)C)C(=O)N[C@@H](CC(C)C)C(=O)N[C@@H](CCC(N)=O)C(=O)N[C@@H](CC(=O)O)C(=O)N[C@H](C(=O)N[C@@H](CCSC)C(=O)N[C@@H](CO)C(=O)N[C@@H](CCCN=C(N)N)C(N)=O)[C@@H](C)CC)C(C)C)[C@@H](C)O
Activity [4]: 1296 ng/mL
Activity [2]: 2397 ng/mL
Activity [5]: 221%

CC[C@H](C)[C@H](NC(=O)[C@H](C)NC(=O)[C@H](CC(=O)O)NC(=O)[C@H](C)NC(=O)[C@@H](N)Cc1ccc(O)cc1)C(=O)N[C@@H](Cc1ccccc1)C(=O)N[C@H](C(=O)N[C@@H](CC(N)=O)C(=O)N[C@@H](CO)C(=O)N[C@@H](Cc1ccc(O)cc1)C(=O)N[C@@H](CCCN=C(N)N)C(=O)N[C@@H](CCCCN)C(=O)N[C@H](C(=O)N[C@@H](CC(C)C)C(=O)NCC(=O)N[C@@H](CCC(N)=O)C(=O)N[C@@H](CC(C)C)C(=O)N[C@@H](CO)C(=O)N[C@@H](C)C(=O)N[C@@H](CCCN=C(N)N)C(=O)N[C@@H](CCCCN)C(=O)N[C@@H](CC(C)C)C(=O)N[C@@H](CC(C)C)C(=O)N[C@@H](CCC(N)=O)C(=O)N[C@@H](CC(=O)O)C(=O)N[C@H](C(=O)N[C@@H](CCSC)C(=O)N[C@@H](CO)C(=O)N[C@@H](CCCN=C(N)N)C(N)=O)[C@@H](C)CC)C(C)C)[C@@H](C)O
Activity [6]: 1781 ng/mL

CC[C@H](C)[C@H](NC(=O)[C@H](C)NC(=O)[C@H](CC(=O)O)NC(=O)[C@@H](C)NC(=O)[C@@H](Cc1ccc(O)cc1)NC(C)=O)C(=O)N[C@@H](Cc1ccccc1)C(=O)N[C@H](C(=O)N[C@@H](CC(N)=O)C(=O)N[C@@H](CO)C(=O)N[C@@H](Cc1ccc(O)cc1)C(=O)N[C@@H](CCCN=C(N)N)C(=O)N[C@@H](CCCCN)C(=O)N[C@H](C(=O)N[C@@H](CC(C)C)C(=O)NCC(=O)N[C@@H](CCC(N)=O)C(=O)N[C@@H](CC(C)C)C(=O)N[C@@H](CO)C(=O)N[C@@H](C)C(=O)N[C@@H](CCCN=C(N)N)C(=O)N[C@@H](CCCCN)C(=O)N[C@@H](CC(C)C)C(=O)N[C@@H](CC(C)C)C(=O)N[C@@H](CCC(N)=O)C(=O)N[C@@H](CC(=O)O)C(=O)N[C@H](C(=O)N[C@@H](CCSC)C(=O)N[C@@H](CO)C(=O)N[C@@H](CCCN=C(N)N)C(N)=O)[C@@H](C)CC)C(C)C)[C@@H](C)O (stereo in doubt; 4)
Activity [7]: 2234 ng/mL
Activity [1]: 805 ng/mL
Activity [5]: 110%

CC[C@H](C)[C@H](NC(=O)[C@H](C)NC(=O)[C@H](CC(=O)O)NC(=O)[C@@H](C)NC(=O)[C@@H](Cc1ccc(O)cc1)NC(C)=O)C(=O)N[C@@H](Cc1ccccc1)C(=O)N[C@H](C(=O)N[C@@H](CC(N)=O)C(=O)N[C@@H](CO)C(=O)N[C@@H](Cc1ccc(O)cc1)C(=O)N[C@@H](CCCN=C(N)N)C(=O)N[C@@H](CCCCN)C(=O)N[C@H](C(=O)N[C@@H](CC(C)C)C(=O)NCC(=O)N[C@@H](CCC(N)=O)C(=O)N[C@@H](CC(C)C)C(=O)N[C@@H](CO)C(=O)N[C@@H](C)C(=O)N[C@@H](CCCN=C(N)N)C(=O)N[C@@H](CCCCN)C(=O)N[C@@H](CC(C)C)C(=O)N[C@@H](CC(C)C)C(=O)N[C@@H](CCC(N)=O)C(=O)N[C@@H](CC(=O)O)C(=O)N[C@H](C(=O)N[C@@H](CCSC)C(=O)N[C@@H](CO)C(=O)N[C@@H](CCCN=C(N)N)C(N)=O)[C@@H](C)CC)C(C)C)[C@@H](C)O (stereo in doubt; 5)
Activity [8]: 435 ng/mL
Activity [9]: 670 ng/mL
Activity [5]: <5%

CC[C@H](C)[C@H](NC(=O)[C@H](C)NC(=O)[C@H](CC(=O)O)NC(=O)[C@@H](C)NC(=O)[C@@H](Cc1ccc(O)cc1)NC(C)=O)C(=O)N[C@@H](Cc1ccccc1)C(=O)N[C@H](C(=O)N[C@@H](CC(N)=O)C(=O)N[C@@H](CO)C(=O)N[C@@H](Cc1ccc(O)cc1)C(=O)N[C@@H](CCCN=C(N)N)C(=O)N[C@@H](CCCCN)C(=O)N[C@H](C(=O)N[C@@H](CC(C)C)C(=O)NCC(=O)N[C@@H](CCC(N)=O)C(=O)N[C@@H](CC(C)C)C(=O)N[C@@H](CO)C(=O)N[C@@H](C)C(=O)N[C@@H](CCCN=C(N)N)C(=O)N[C@@H](CCCCN)C(=O)N[C@@H](CC(C)C)C(=O)N[C@@H](CC(C)C)C(=O)N[C@@H](CCC(N)=O)C(=O)N[C@@H](CC(=O)O)C(=O)N[C@H](C(=O)N[C@@H](CCSC)C(=O)N[C@@H](CO)C(=O)N[C@@H](CCCN=C(N)N)C(N)=O)[C@@H](C)CC)C(C)C)[C@@H](C)O (stereo in doubt; 7)
Activity [7]: 328 ng/mL
Activity [1]: 213 ng/mL

CC[C@H](C)[C@H](NC(=O)[C@H](C)NC(=O)[C@H](CC(=O)O)NC(=O)[C@@H](C)NC(=O)[C@@H](Cc1ccc(O)cc1)NC(C)=O)C(=O)N[C@@H](Cc1ccccc1)C(=O)N[C@H](C(=O)N[C@@H](CC(N)=O)C(=O)N[C@@H](CO)C(=O)N[C@@H](Cc1ccc(O)cc1)C(=O)N[C@@H](CCCN=C(N)N)C(=O)N[C@@H](CCCCN)C(=O)N[C@H](C(=O)N[C@@H](CC(C)C)C(=O)NCC(=O)N[C@@H](CCC(N)=O)C(=O)N[C@@H](CC(C)C)C(=O)N[C@@H](CO)C(=O)N[C@@H](C)C(=O)N[C@@H](CCCN=C(N)N)C(=O)N[C@@H](CCCCN)C(=O)N[C@@H](CC(C)C)C(=O)N[C@@H](CC(C)C)C(=O)N[C@@H](CCC(N)=O)C(=O)N[C@@H](CC(=O)O)C(=O)N[C@H](C(=O)N[C@@H](CCSC)C(=O)N[C@@H](CO)C(=O)N[C@@H](CCCN=C(N)N)C(N)=O)[C@@H](C)CC)C(C)C)[C@@H](C)O (stereo in doubt; 12)
Activity [10]: 1235 ng/mL
Activity [11]: 2386 ng/mL
Activity [5]: 3817%

CC[C@H](C)[C@H](NC(=O)[C@H](C)NC(=O)[C@H](CC(=O)O)NC(=O)[C@@H](C)NC(=O)[C@@H](Cc1ccc(O)cc1)NC(C)=O)C(=O)N[C@@H](Cc1ccccc1)C(=O)N[C@H](C(=O)N[C@@H](CC(N)=O)C(=O)N[C@@H](CO)C(=O)N[C@@H](Cc1ccc(O)cc1)C(=O)N[C@@H](CCCN=C(N)N)C(=O)N[C@@H](CCCCN)C(=O)N[C@H](C(=O)N[C@@H](CC(C)C)C(=O)NCC(=O)N[C@@H](CCC(N)=O)C(=O)N[C@@H](CC(C)C)C(=O)N[C@@H](CO)C(=O)N[C@@H](C)C(=O)N[C@@H](CCCN=C(N)N)C(=O)N[C@@H](CCCCN)C(=O)N[C@@H](CC(C)C)C(=O)N[C@@H](CC(C)C)C(=O)N[C@@H](CCC(N)=O)C(=O)N[C@@H](CC(=O)O)C(=O)N[C@H](C(=O)N[C@@H](CCSC)C(=O)N[C@@H](CO)C(=O)N[C@@H](CCCN=C(N)N)C(N)=O)[C@@H](C)CC)C(C)C)[C@@H](C)O (stereo in doubt; 13)
Activity [12]: 3504 ng/mL
Activity [13]: 1329 ng/mL
Activity [5]: 1297%

CC[C@H](C)[C@H](NC(=O)[C@H](C)NC(=O)[C@H](CC(=O)O)NC(=O)[C@@H](C)NC(=O)[C@@H](Cc1ccc(O)cc1)NC(C)=O)C(=O)N[C@@H](Cc1ccccc1)C(=O)N[C@H](C(=O)N[C@@H](CC(N)=O)C(=O)N[C@@H](CO)C(=O)N[C@@H](Cc1ccc(O)cc1)C(=O)N[C@@H](CCCN=C(N)N)C(=O)N[C@@H](CCCCN)C(=O)N[C@H](C(=O)N[C@@H](CC(C)C)C(=O)NCC(=O)N[C@@H](CCC(N)=O)C(=O)N[C@@H](CC(C)C)C(=O)N[C@@H](CO)C(=O)N[C@@H](C)C(=O)N[C@@H](CCCN=C(N)N)C(=O)N[C@@H](CCCCN)C(=O)N[C@@H](CC(C)C)C(=O)N[C@@H](CC(C)C)C(=O)N[C@@H](CCC(N)=O)C(=O)N[C@@H](CC(=O)O)C(=O)N[C@H](C(=O)N[C@@H](CCSC)C(=O)N[C@@H](CO)C(=O)N[C@@H](CCCN=C(N)N)C(N)=O)[C@@H](C)CC)C(C)C)[C@@H](C)O (stereo in doubt; 19)
Activity [14]: 2378 ng/mL
Activity [15]: 504 ng/mL
Activity [5]: 52%
